Among the data in PubChem BioAssay AID463210 (The Scripps Research Institute Molecular Screening Center, 2010) are activation values, retold here.

SMILES strings stand for the structures. Screen size: about 330,000 compounds; about 300 (0.091%) were called active. The sample as a whole holds a higher share of actives than the screen did. A number with no mark means an inactive call.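 The calls were made as follows: active = percent activation above the screen-wide mean plus 3 SD (cut at about 25% in these data); inactive = the rest.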

Sequence of Caspase-7 (Homo sapiens) (P55210 whole entry D23A/D198A/D206A): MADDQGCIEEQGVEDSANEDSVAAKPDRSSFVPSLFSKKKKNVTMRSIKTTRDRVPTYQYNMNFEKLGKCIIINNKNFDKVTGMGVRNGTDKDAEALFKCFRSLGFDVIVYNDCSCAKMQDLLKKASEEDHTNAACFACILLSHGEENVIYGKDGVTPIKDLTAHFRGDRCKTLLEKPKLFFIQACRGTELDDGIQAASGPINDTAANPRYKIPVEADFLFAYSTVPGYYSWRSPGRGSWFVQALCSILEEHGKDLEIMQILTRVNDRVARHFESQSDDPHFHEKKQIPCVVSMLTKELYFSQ

The assay deals with Caspase-7 (Homo sapiens) (UniProt P55210). As to the kind of experiment: activation of procaspase-7 enzyme – biochemical, absorbance, HTS, human, counter-screen for procaspase-3 activator project, primary screen (AID 463210). The following applies: recombinant procaspase-7, Ac-DEVD-pNA absorbance 405 nm; at 8.5 µM; hits give high values; D23A/D198A/D206A triple mutant, cannot self-cleave; scale: DMSO 0, 5 µM enzyme 100. In a few lines:
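signal = Epi-absorbance of released pNA at 405 nm, two timepoints | assay system = Uncleavable procaspase-7 mutant enzyme | reagent = Ac-DEVD-pNA substrate, 400 µM as added | times = 1 h enzyme–compound preincubation and 2 h substrate reaction, both 25 °C | benchmarks = low DMSO alone, high DMSO plus 5 µM PC-7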
As for `O=c1c2ccccc2ccc2ccc(P(=O)(O)O)cc12`, the activation is 4.72%.

Regarding `CCOC(=O)C1(CCOc2ccccc2)CCN(Cc2cc(OC)cc(OC)c2)CC1`, the activation is -7.5%.

On to `COc1ccc(C2(C)ON(c3ccccc3C(F)(F)F)C2=O)cc1` (configuration not stated), for which the activation was 2.15%.

Turning to `C=CCN(c1ccccc1C(=O)NCC(=O)OCC)S(=O)(=O)c1ccc(C)cc1`, the activation is 4.75%.

Take `Cc1ccc(Cc2cncc(O)c2)cc1S(=O)(=O)O`: the activation is 10.6%.

In the case of `COc1cc(N=Cc2c(O)c3ccccc3oc2=O)c(OC)cc1Cl`, the activation is 14.3%.

Turning to `CC(=O)Oc1ccc2c(C)c(CC(C)O)c(=O)oc2c1` (configuration not stated), the activation was 29.6% (active).

For `CC1=NN(C(N)=S)C(=O)C1N=Nc1cc(Cl)ccc1Cl` (configuration not stated), the activation is 42% (active).

Turning to `CCOC(=O)C1(CCOC)CCN(Cc2ccc(C(=O)OC)cc2)CC1`, the activation is 1.4%.

On to `Cc1cccc(-n2c(SCC(=O)Nc3cccc(S(=O)(=O)NC4=NCCCCC4)c3)nc3ccccc3c2=O)c1C`, for which the activation is -0.51%.

As to `COC(=O)c1ccc(NS(=O)(=O)c2cc3c4c(c2)C(C)C(=O)N4CCC3)cc1` (configuration not stated), the activation was 8.38%.

On to `COc1ccc(/C=N/Nc2nc3ccccc3c(=O)[nH]2)cc1`, for which the activation was 28.9% (active).

As for `Cc1cc(Cl)c2oc(C(=O)N3CCC(O)(c4ccccc4)CC3)c(C)c2c1`, the activation is -0.4%.

Regarding `O=C(Cn1cncn1)N/N=C/c1c2ccccc2cc2ccccc12`, the activation is -18.1%.

On to `CC1=C(N2CCN(c3ncccn3)CC2)CCC1=O`, for which the activation was -1.68%.

Turning to `Cc1ccc(S(=O)(=O)N2CCC(C(=O)N[C@@H](C)C(=O)NCc3ccco3)CC2)cc1`, the activation is -5.6%.

Regarding `Cc1cc(C)c(C)c(S(=O)(=O)N2CCN(C(=O)c3ccc4c(=O)n5c(nc4c3)CCC5)CC2)c1C`, the activation is 0.83%.

Take `Cc1ccc(C)c(NS(=O)(=O)c2c(C)[nH]c(C)c2C(=O)N2CCCCC2)c1`: the activation is 4.13%.

Take `Cn1nc(C(F)(F)F)c(-c2ccc(F)cc2)c1NC(=O)CSCC(=O)O`: the activation is 3.17%.

Consider `O=S(=O)(Cc1noc(-c2ccc(OC(F)(F)F)cc2)n1)c1ccc(F)cc1`, for which the activation was 10.7%.

As to `Nc1c(-c2cccc(Cl)c2)cnn1-c1cccc([N+](=O)[O-])c1`, the activation is -13%.

With `COC(=O)/C=C(\Oc1ccccc1)C1(O)CCCCC1`, the activation is 7.7%.

In the case of `CCn1c(O)c2ccc(C(=O)N=NC(=O)c3cccnc3)cc2c1O`, the activation was -2.1%.

As for `COC(=O)CC1=NN(c2nc(C)cc(C)n2)C(=O)C1`, the activation was 2.23%.

In the case of `COc1ccc(CCNC2=C(Cl)C(=O)N(Cc3ccccc3)C2=O)cc1OC`, the activation is -9.7%.

`O=C(Cc1ccccc1F)NC1CCSc2ccccc21` (configuration not stated): the activation was -1.51%.

As for `NS(=O)(=O)c1ccc(CCNC(=O)COC(=O)COc2cccc(C(F)(F)F)c2)cc1`, the activation was -7.58%.

`Cc1nc(SCC(=O)N2CCc3ccccc3C2)c2c(C)c(C)sc2n1`: the activation was 18.1%.

On to `COc1ccccc1N1N=C(c2cccs2)CC1c1ccccc1` (configuration not stated), for which the activation is -22.6%.

As for `CC(=O)c1ccc(OC(=O)N2CCOCC2)cc1`, the activation is -1.27%.

In the case of `COc1ccccc1N1CCN(C(=O)c2cn(-c3ccccc3)nc2-c2cccnc2)CC1`, the activation is 6.33%.

Consider `OCCC1CN(Cc2cccn2-c2nccs2)CCN1CCc1ccccc1` (configuration not stated), for which the activation is 3.58%.

Take `Cc1ccc2c(CC(=O)NCc3cccs3)coc2c1`: the activation was -3.04%.

Consider `O=C(c1cn(-c2ccccc2)nc1-c1cccnc1)N1CCN(S(=O)(=O)c2ccccc2F)CC1`, for which the activation was 11.3%.

In the case of `O=C1CCCCN1CCCC(=O)N1CCCC(Nc2ccc(F)cc2)C1` (configuration not stated), the activation is -11.7%.

With `Cn1c(C(=O)O)ccc1S(=O)(=O)N(Cc1ccccc1)Cc1ccccc1`, the activation is -2.76%.

Regarding `CCc1nnc(NC(=O)[C@@H](NC(=O)c2cccc(C)c2)C(C)C)s1`, the activation was -9.68%.

`COc1ccc2sc(-c3ccc(S(C)(=O)=O)cc3)c(-c3ccc(C(N)=O)cc3)c2c1`: the activation is -9.45%.

For the compound `O=C(NCCCO)/C(=C\C=C\c1ccccc1)NC(=O)c1ccccc1Cl`, the activation was 0.01%.

With `CCCn1c(C)cc(/C=C(\C#N)C(=O)OCC(=O)N(C)c2c(N)n(Cc3ccccc3)c(=O)[nH]c2=O)c1C`, the activation is -1.74%.

As for `S=C(Nc1ccc(Br)cc1)NC1CCN(Cc2ccccc2)CC1`, the activation is -4.11%.

`CN(CC(=O)Nc1ccccc1Cl)C(=O)COc1cccc2c1OC(C)(C)C2`: the activation was -0.56%.

Consider `CSCCC(NS(=O)(=O)c1ccc(C)cc1)C(=O)NCCc1c[nH]c2ccccc12` (configuration not stated), for which the activation is -0.01%.

Regarding `Cc1c(C(=O)N(Cc2ccccc2)Cc2cccnc2)cnn1-c1ccc(F)cc1`, the activation was 3.32%.

`C=CCN(C(=O)Nc1ccc2oc(C)nc2c1)c1ccccc1`: the activation is -21.8%.

For the compound `Cc1[nH]n(C(N)=S)c(=O)c1N=Nc1ccc(Cl)cc1Cl`, the activation was -4.08%.

Take `O=C(NCCc1ccco1)c1ccc(OCc2cn3ccccc3n2)cc1`: the activation was 15.8%.

Turning to `Cc1coc2c1c(C)cc1oc(=O)c(CC(=O)NCC(=O)N[C@H](C(=O)O)C(C)C)c(C)c12`, the activation is -1.78%.

For the compound `O=c1cc(CO)oc(C(Nc2cccc(C(F)(F)F)c2)c2ccccn2)c1O` (configuration not stated), the activation is -8.69%.

Consider `Cc1ccccc1NC(=O)CSC1=NCCN1`, for which the activation was 9.38%.

As to `O=C(C[n+]1cc(-c2ccc(Cl)c(Cl)c2)n2c1CCC2)c1cccs1`, the activation was 5.63%.

With `CCOC(=O)Cn1c2c(c(-c3ccccc3OC)cc1=O)CCCC2`, the activation was 0.27%.

As for `COc1ccc(CCNC(=O)CN2C(=O)COc3ccc(S(=O)(=O)N4CCCC4)cc32)cc1OC`, the activation was -1.51%.

For `O=C(Nc1cccc2c1CCCC2)c1ccc(F)cc1`, the activation was 7.3%.

In the case of `COC(=O)c1ccc(N2CCOCC2)c(NC(=O)c2ccc(Br)o2)c1`, the activation was 1.06%.

In the case of `COc1ccc(/C=N/Nc2nc(-c3ccc(C)cc3)c(C#N)c(=O)[nH]2)cc1`, the activation was 1.13%.

As for `COc1ccccc1N=C(C)C1=C(O)COC1=O`, the activation is 0.79%.

In the case of `CC(C(=O)NCC1CCCCC1)N(C)Cc1cccc(Cl)c1` (configuration not stated), the activation was -2.02%.

For the compound `CCOc1ccc2c(c1)c(=O)c(S(=O)(=O)c1ccc(C)cc1)cn2CC`, the activation was -6.47%.

With `CC(=O)N[C@@H](C)C(=O)N1CCC(n2nccc2NC(=O)CCCc2ccccc2)CC1`, the activation was 8.17%.

For `COc1ccc(Nc2ncnc3sc(C)cc23)cc1`, the activation is 4.02%.

Turning to `COc1ccccc1CNC(=O)CN1CCC(n2cnc3cc(F)ccc32)CC1`, the activation is -8.61%.

On to `O=C(O)c1cc(S(=O)(=O)NC2CCCc3ccccc32)ccc1O` (configuration not stated), for which the activation was -8.22%.

In the case of `CCCCNS(=O)(=O)c1ccc2nc(SCC(=O)Nc3cc(C)cc(C)c3)[nH]c2c1`, the activation was 7.82%.

Consider `CN=C1SC(CC(=O)Nc2ccc(C(=O)O)cc2)C(=O)N1C` (configuration not stated), for which the activation is 1.33%.

For the compound `CC(C(=O)NCCc1ccc(S(N)(=O)=O)cc1)N1C(=O)CC(C)(C)Sc2ccccc21` (configuration not stated), the activation is -4.12%.

In the case of `COc1ccc(OCc2cc(C(=O)N3CCCC3)no2)c2ccccc12`, the activation is -1.07%.

Regarding `CCN(CC)c1ccc2oc(=O)c(C)nc2c1`, the activation is 40.2% (active).

Turning to `CCCCOC(=O)Cn1c(=O)n(CC(=O)OCCCC)c2cc(C)ccc21`, the activation is 26.8% (active).

`O=c1cc(CN2CCN(S(=O)(=O)/C=C/c3ccccc3)CC2)c2ccc(O)cc2o1`: the activation is 17.5%.

Regarding `CCOC(=O)C1=C(CN2CCc3ccccc32)NC(=O)NC1c1cc(C)ccc1C` (configuration not stated), the activation is 1.19%.

Take `O=C(COc1cccc2c1CCNC2=O)NC1CCCCC1`: the activation is -3.37%.

With `CSCc1cc(N2CCOCC2)nc(SCc2ccc(Cl)cc2Cl)n1`, the activation was -1.6%.

Take `Cc1ccc(S(=O)(=O)N2C[C@@H]3CCCC[C@@H]3[C@@H](C)[C@H]2c2cn(Cc3ccccc3)c3ccc(F)cc23)cc1`: the activation is 6.02%.

With `COc1cc(OC)cc(C(=O)NC2CCN(C(=O)N3c4ccccc4Sc4ccccc43)CC2)c1`, the activation was 2.43%.

`Cn1c(CCCOc2ccc(Cl)cc2Cl)n[nH]c1=S`: the activation was -19.3%.

For the compound `COc1ccc(CNC(=O)COC(=O)CCS(=O)(=O)c2ccc(C)cc2)cc1OC`, the activation was 6.34%.

For `COc1ccc(S(=O)(=O)NCC2CCCN(C(=O)c3occc3C)C2)cc1` (configuration not stated), the activation is -3.49%.

As to `CCOC(=O)[C@@H]1[C@H]2COc3cc(OC)ccc3[C@@H]2N2C(=O)N(c3cccc(C)c3)C(=O)[C@@]12C`, the activation is -1.89%.

As to `CCCSc1ncccc1C(=O)O`, the activation is 5.5%.

For the compound `O=C(NC1CCCC1)C(NS(=O)(=O)c1ccc(Br)s1)c1ccccc1` (configuration not stated), the activation is -4.82%.

As to `Oc1ccc(-c2onc3ccc(Cl)cc23)cc1`, the activation was -16.8%.

Regarding `CC(C)C[C@@H](COc1ccccc1)N1CCN(CC(C)C)CCC1=O`, the activation is -4.75%.

Turning to `O=S(=O)(NCCSc1ccccn1)c1ccc(Cl)cc1`, the activation is -2.06%.

In the case of `CON(C)S(=O)(=O)c1ccc2c(c1)NC(=O)C1CCCN21` (configuration not stated), the activation was -0.92%.

Regarding `COc1ccc(C(=O)N2CCCCC2C(=O)Nc2ccc(-n3nc(C)cc3C)cc2)o1` (configuration not stated), the activation is 0.38%.

Turning to `COCC1CCCN(C(=O)c2ccc3oc(C(C)C)nc3c2)C1` (configuration not stated), the activation is -9.62%.

Take `COc1ccccc1CNC(=O)COC(=O)CNS(=O)(=O)c1ccc(NC(C)=O)cc1`: the activation was 7.44%.

For the compound `CCOC(=O)C1CCN(C(=O)COC(=O)C2CCN(S(=O)(=O)c3ccc4c(c3)OCCO4)CC2)CC1`, the activation is 2.16%.

With `Cc1ccc(S(=O)(=O)NCC(=O)N(CC(=O)NCC2CCCO2)c2cccc(F)c2)cc1` (configuration not stated), the activation was -1.1%.

Turning to `CCOc1cc(C(=O)OCC(=O)Nc2cccc(C)c2)ccc1OCC(=O)N1CCOCC1`, the activation was 15.3%.

In the case of `CCOC(=O)C1(CCOC)CCN(Cc2cc3ccccc3s2)CC1`, the activation is 31.9% (active).

Turning to `COc1ccc(CSc2nc(N3CCOCC3)c3c(c2C#N)CC(C)(C)OC3)cc1`, the activation was -0.56%.

With `CC(C)CN1CCNC(=O)C1CC(=O)N(C)CC1CCOCC1` (configuration not stated), the activation was -1.75%.

In the case of `O=C1OCCN1C(=O)[C@H]1[C@H](c2ccccc2)C(c2ccc(F)cc2)=NN1c1ccccc1`, the activation is -10.3%.

In the case of `CCOC(=O)/C=C/c1ccc(C(F)(F)F)cc1S(=O)(=O)NC(C)(C)C`, the activation was 2.37%.

Turning to `COc1ccc(CN(C)Cc2nc3cc(OC)c(OC)cc3c(=O)[nH]2)c(OC)c1`, the activation is 4.38%.

For `CCCCc1ccc(NS(=O)(=O)c2cccc(C(=O)N3CCCN(C)CC3)c2)cc1`, the activation was -3.56%.

As to `COc1ccc(Nc2ncc(C(=O)N3CCN(c4ccccc4OC)CC3)c3ccccc23)cc1`, the activation was 49.2% (active).

`COc1ccc(C(CC(=O)N2CCN(c3ccccc3)CC2)c2c(O)cc(OC)cc2OC)cc1` (configuration not stated): the activation was 5.61%.

`Cn1cnnc1SCc1nnc(-c2ccccc2Br)o1`: the activation is 2.67%.

On to `COC(=O)Cc1c(C)c2ccc(OCC(=O)NCc3ccc4c(c3)OCO4)cc2oc1=O`, for which the activation was 13.2%.
